Experimental findings from ChEMBL document CHEMBL1781927, “Highly selective c-Jun N-terminal kinase (JNK) 3 inhibitors with in vitro CNS-like pharmacokinetic properties II. Central core replacement” (Bioorg Med Chem Lett, 2011) are described below.

Series [1] has as its target Mitogen-activated protein kinase 10 (Homo sapiens, UniProt P53779). As to the kind of experiment: Inhibition of JNK3 by TR-FRET assay. In a few lines: (§1)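 IC50s were determined at a single fixed ATP concentration, and each value is the mean of at least three independent experiments.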
The target of series [2] is Mitogen-activated protein kinase 8 (Homo sapiens, UniProt P45983). As to the kind of experiment: Inhibition of JNK1 by TR-FRET assay. The procedure, abridged: as §1
Series [3] can be described thus: Metabolic stability in mouse liver microsomes assessed as compound remaining after 60 mins in presence of UDPGA. The class given is ADME, Microsome. To be noted: read-out: Stability.
A short description of series [4]: Apparent permeability from apical to basolateral side in MDCK2 cells at 5 uM after 120 mins. The class given is ADME, cell-based, Canis lupus familiaris, MDCK-II. To be noted: dog, MDCK.
Series [5] can be described thus: Oxidative metabolic stability in human liver microsomes assessed as compound remaining after 30 mins. The settings on record: read-out: Stability. In kind it is ADME, Microsome. The procedure, abridged: (§2)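 Liver microsomes, mouse or human, were incubated with the compound for 30 min under oxidative conditions. The read-out is the percent of parent compound remaining.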

Series [6] can be described thus: Metabolic stability in human liver microsomes assessed as compound remaining after 60 mins in presence of UDPGA. In kind it is ADME, Microsome. The settings on record: read-out: Stability.
In series [7] the target is Mitogen-activated protein kinase 9 (Homo sapiens, UniProt P45984). As to the kind of experiment: Inhibition of JNK2 by TR-FRET assay. In a few lines:
as §1

The nature of series [8]: Oxidative metabolic stability in mouse liver microsomes assessed as compound remaining after 30 mins. The class given is ADME, Microsome. The settings on record: read-out: Stability. The procedure, abridged:
as §2

A short description of series [9]: Solubility of the compound. The class given is physicochemical.
A short description of series [10]: Selectivity ratio of IC50 for JNK1 to IC50 for JNK3.
Series [11] can be described thus: Efflux ratio, permeability from apical to basolateral side to basolateral to apical side in MDR1 expressing MDCK2 cells at 5 uM after 120 mins. The class given is ADME, cell-based, Canis lupus familiaris. The settings on record: dog, mdck-ii, 2 h.

In brackets after ≈: the same amount, converted by molar mass.

Sequence of Mitogen-activated protein kinase 8 (P45983 whole entry): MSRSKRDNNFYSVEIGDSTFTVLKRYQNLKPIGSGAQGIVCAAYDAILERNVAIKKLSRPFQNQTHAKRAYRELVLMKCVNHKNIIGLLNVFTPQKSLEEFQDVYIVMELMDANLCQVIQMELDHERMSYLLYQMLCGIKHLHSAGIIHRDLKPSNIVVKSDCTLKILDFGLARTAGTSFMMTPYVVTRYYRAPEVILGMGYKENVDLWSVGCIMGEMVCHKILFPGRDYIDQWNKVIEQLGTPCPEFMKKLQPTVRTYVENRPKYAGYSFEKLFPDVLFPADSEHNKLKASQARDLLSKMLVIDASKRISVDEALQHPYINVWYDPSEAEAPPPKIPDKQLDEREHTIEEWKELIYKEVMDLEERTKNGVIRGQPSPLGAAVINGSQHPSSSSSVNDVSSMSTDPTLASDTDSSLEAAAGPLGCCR
Sequence of Mitogen-activated protein kinase 10 (P53779 whole entry): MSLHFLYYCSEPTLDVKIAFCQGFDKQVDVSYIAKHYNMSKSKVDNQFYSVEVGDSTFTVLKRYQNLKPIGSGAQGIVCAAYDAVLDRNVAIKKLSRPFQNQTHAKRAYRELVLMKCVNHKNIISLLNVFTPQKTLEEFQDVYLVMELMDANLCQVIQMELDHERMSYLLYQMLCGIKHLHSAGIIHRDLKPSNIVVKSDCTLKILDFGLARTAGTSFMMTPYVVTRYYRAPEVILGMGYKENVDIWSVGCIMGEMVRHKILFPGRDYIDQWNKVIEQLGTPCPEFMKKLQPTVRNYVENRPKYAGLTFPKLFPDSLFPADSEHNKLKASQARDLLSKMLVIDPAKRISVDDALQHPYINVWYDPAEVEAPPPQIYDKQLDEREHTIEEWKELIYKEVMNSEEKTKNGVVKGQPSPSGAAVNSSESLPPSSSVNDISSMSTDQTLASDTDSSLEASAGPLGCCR
Sequence of Mitogen-activated protein kinase 9 (P45984 whole entry): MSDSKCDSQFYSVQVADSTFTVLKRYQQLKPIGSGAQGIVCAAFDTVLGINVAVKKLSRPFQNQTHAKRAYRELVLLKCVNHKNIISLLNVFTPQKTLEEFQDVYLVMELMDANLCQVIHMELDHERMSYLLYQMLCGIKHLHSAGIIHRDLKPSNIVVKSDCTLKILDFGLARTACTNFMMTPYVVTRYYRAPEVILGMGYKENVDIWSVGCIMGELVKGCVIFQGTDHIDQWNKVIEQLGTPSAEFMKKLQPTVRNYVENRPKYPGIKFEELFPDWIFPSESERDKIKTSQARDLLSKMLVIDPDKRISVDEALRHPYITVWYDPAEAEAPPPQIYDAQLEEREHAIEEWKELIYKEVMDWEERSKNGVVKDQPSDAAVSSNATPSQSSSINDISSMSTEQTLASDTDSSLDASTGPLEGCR

Turning to `c1ccc2cc(-c3cnnn3-c3ccncc3)ccc2c1`, the IC50 in [1] was 4.81 µM; in [2], over 50 µM; in [7], 18.6 µM. Moreover, the remaining at 1 h in [3] was 90%; in [6], 78%. Also, the apical-to-basolateral permeability (Papp A→B) at 2 h, 5 µM in series [4] amounted to 37.9 ×10⁻⁶ cm/s. Further, the remaining at 0.5 h in [5] was 12%; in series [8], 0%.
Regarding `Cc1cc(-c2n[nH]c(=S)n2-c2cnc3ccccc3c2)ccn1`, the half-maximal inhibitory concentration (IC50) in series [1], in series [2] and in [7] was over 50 µM in each case. For the same molecule, the concentration in solution in series [9] (solubility) came to 100 µM (≈ 31.9 µg/mL).
As to `S=c1[nH]nc(-c2ccnc(NCC3CC3)c2)n1-c1ccc2ccccc2c1`, the results for the IC50 in series [1], in series [2] and in [7] were 0.945 µM, over 50 µM and 2.25 µM, respectively. In [9], this molecule displayed a solubility of 35 µM (≈ 13.1 µg/mL).
Consider `FC(F)(F)c1nnc(-c2ccncc2)n1-c1ccc2ccccc2c1`, for which the half-maximal inhibitory concentration (IC50) in series [1], in [2] and in [7] was over 50 µM each time. For the same molecule, the concentration in solution in series [9] (solubility) came to 15 µM (≈ 5.1 µg/mL).
Take `c1ccc2cc(-c3ncncc3-c3ccncc3)ccc2c1`: the concentration for half-maximal inhibition (IC50) was 4.13 µM in series [1], over 50 µM in series [2] and 18.1 µM in [7]. The results for the remaining at 0.5 h in [5] and in series [8] were 29% and 0%, respectively.
Take `c1ccc2cc(-n3nnnc3-c3ccncc3)ccc2c1`: the IC50 in series [1] was 49.1 µM; in series [2] it was over 50 µM; in series [7] it was over 50 µM. The solubility in series [9] came out at 15 µM (≈ 4.1 µg/mL).
For `c1ccc2cc(-c3ccnn3-c3ccncc3)ccc2c1`, the half-inhibitory concentration (IC50) in [1] came to 2.46 µM; in series [2], 41.9 µM; in [7], 9.31 µM. The remaining at 0.5 h in [5] was determined as 2%; in series [8] it was 0%.
Taken in the same sequence, the figures for `c1ccc2cc(-c3nnnn3-c3ccncc3)ccc2c1` were over 50 µM, over 50 µM, over 50 µM, 16% and 0%.
On to `S=c1[nH]nc(-c2ccnc(NC3CCCCC3)c2)n1-c1ccc2ccccc2c1`, for which the half-inhibitory concentration (IC50) in series [1] is 0.0522 µM; in [2] it was over 50 µM; in series [7], 0.0665 µM. The molecule further registered a solubility in [9] of 5 µM (≈ 2.01 µg/mL).
Consider `c1ccc2cc(-c3[nH]nnc3-c3ccncc3)ccc2c1`, for which the IC50 in series [1] is 0.364 µM; in series [2], 6.85 µM; in series [7], 1.22 µM. The Papp A→B at 2 h, 5 µM in series [4] was found to be 15.2 ×10⁻⁶ cm/s. Moreover, the results for the remaining at 0.5 h in series [5] and in series [8] were 44% and 2%, respectively.
Consider `Nc1cc(-c2n[nH]c(=S)n2-c2ccc3ccccc3c2)ccn1`, for which the figures for the 50% inhibitory concentration (IC50) in [1], in series [2] and in [7] were 1.03 µM, 24.3 µM and 0.504 µM, respectively. Besides, the concentration in solution in series [9] (solubility) came to 100 µM (≈ 31.9 µg/mL).
With `S=c1[nH]nc(-c2ccncc2)n1-c1ccc2ncccc2c1`, the figures for the IC50 in [1], in series [2] and in [7] were 31.8 µM, over 50 µM and over 50 µM, respectively. Also, in [9], the solubility was 15 µM (≈ 4.58 µg/mL).
`c1ccc2cc(-n3nccc3-c3ccncc3)ccc2c1`: the IC50 in series [1] is 1.23 µM; in series [2], over 50 µM; in series [7] it was 4.88 µM. Also, the remaining at 0.5 h amounted to 58% in series [5] and 11% in series [8].
As to `N/N=c1\[nH]nc(-c2ccncc2)n1-c1ccc2ccccc2c1`, the IC50 in series [1] is 14.9 µM; in [2], over 50 µM; in series [7], 34 µM. For the same molecule, in series [9], the solubility was 65 µM (≈ 19.7 µg/mL).
`c1ccc2cc(-c3nn[nH]c3-c3ccncc3)ccc2c1`: the Ratio IC50 in [10] amounted to 20.
Take `c1ccc2cc(-n3nncc3-c3ccncc3)ccc2c1`: the concentration for half-maximal inhibition (IC50) was 2.67 µM in [1], over 50 µM in [2] and 9.14 µM in [7].
With `c1ccc2cc(-n3cnnc3-c3ccncc3)ccc2c1`, the half-inhibitory concentration (IC50) in series [1] was 4.48 µM; in series [2], over 50 µM; in [7], 19 µM. In series [9], this molecule displayed a solubility of 35 µM (≈ 9.53 µg/mL). The results for the remaining at 1 h in [3] and in [6] were 87% and 100%, respectively. In addition, the Papp A→B at 2 h, 5 µM in series [4] is 30.6 ×10⁻⁶ cm/s. For the same molecule, the values for the remaining at 0.5 h in series [5] and in series [8] were 100% and 76%, respectively.
In the case of `c1ccc2cc(-n3ccnc3-c3ccncc3)ccc2c1`, the 50% inhibitory concentration (IC50) in series [1] is 1.91 µM; in [2], over 50 µM; in series [7], 6.39 µM. The remaining at 0.5 h in [5] stood at 18%; in series [8] it was 0%.
`c1ccc2cc(-c3[nH]ncc3-c3ccncc3)ccc2c1`: in series [10], the Ratio IC50 amounted to 20.
Consider `Cc1cc(-c2n[nH]c(=S)n2-c2ccc3ccccc3c2)ccn1`, for which the half-inhibitory concentration (IC50) in series [1] was 14.8 µM; in series [2], over 50 µM; in [7] it was 15.3 µM. This molecule had a solubility in series [9] of 100 µM (≈ 31.8 µg/mL).
`c1ccc2cc(-c3n[nH]cc3-c3ccncc3)ccc2c1`: the figures for the 50% inhibitory concentration (IC50) in [1], in [2] and in [7] were 0.245 µM, 7.15 µM and 0.864 µM, respectively. The remaining at 1 h stood at 100% in [3] and 73% in [6]. In [11], the Ratio turned out to be 1.14. Moreover, the Papp A→B at 2 h, 5 µM in series [4] came to 16.9 ×10⁻⁶ cm/s. The results for the remaining at 0.5 h in series [5] and in series [8] were 52% and 1%, respectively.
Take `Clc1nnc(-c2ccncc2)n1-c1ccc2ccccc2c1`: the figures for the 50% inhibitory concentration (IC50) in [1], in series [2] and in [7] were 30.4 µM, over 50 µM and over 50 µM, respectively. The molecule further registered a solubility in series [9] of 78 µM (≈ 23.9 µg/mL).
As to `S=c1[nH]nc(-c2ccncc2)n1-c1cnc2ccccc2c1`, the IC50 in series [1], in [2] and in series [7] was over 50 µM each time. For the same molecule, in series [9], the solubility came out at 100 µM (≈ 30.5 µg/mL).
As to `Clc1nnn(-c2ccncc2)c1-c1ccc2ccccc2c1`, the 50% inhibitory concentration (IC50) in [1] was 12.6 µM; in [2], over 50 µM; in series [7], 37.9 µM. Further, the remaining at 0.5 h in [5] amounted to 5%; in series [8], 0%.
`S=c1[nH]nc(-c2ccnc(Br)c2)n1-c1ccc2ccccc2c1`: the half-maximal inhibitory concentration (IC50) in series [1], in [2] and in [7] was over 50 µM in each case. In addition, the concentration in solution in [9] (solubility) was 35 µM (≈ 13.4 µg/mL).
On to `Cc1nnc(-c2ccncc2)n1-c1ccc2ccccc2c1`, for which the results for the IC50 in series [1], in series [2] and in series [7] were 18.3 µM, over 50 µM and 46.2 µM, respectively. The molecule also gave a solubility in [9] of 100 µM (≈ 28.6 µg/mL).
Take `Fc1cnccc1-c1n[nH]c(=S)n1-c1ccc2ccccc2c1`: the concentration for half-maximal inhibition (IC50) in series [1] was 27.4 µM; in series [2], over 50 µM; in series [7] it was 34.6 µM. In series [9], this molecule showed a solubility of 35 µM (≈ 11.3 µg/mL).
